Rows were chosen to be rich in hits. Some 1% of all compounds tested hit in one or more screens of this group.
FXIIa inh: factor XIIa (human) inhibition | P00748 | purified FXIIa, Boc-QGR-AMC fluorogenic substrate, 2 h | inhibition, % at 5 µM | actives 0.3% (n = 220,000) | AID 800; in the data active = inhibition above about 40%;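 also: 0% = enzyme with no compound and 100% = blank without enzyme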
FXIa inh: inhibitors of human coagulation factor XIa; actives 0.14% (n = 220,000); P03951; inhibition, % at 5 µM; purified FXIa, Boc-Glu-Ala-Arg-AMC fluorogenic substrate;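 active = inhibition of at least 40%; inactive = inhibition below 40%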;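 also: fluorescence of freed AMC excited at 355 nm; 0% = enzyme without compound and 100% = no enzyme blank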
thrombin 1536: inhibitors of human thrombin; actives 0.26% (n = 220,000); inhibition, % at 5 µM; P00734; alpha-thrombin, Boc-VPR-AMC fluorogenic substrate cleavage;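 active = inhibition at or above 40%; inactive = inhibition below 40%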;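 also: 0% = enzyme with no compound and 100% = wells without enzyme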
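Material: human alpha-thrombin protein; Also added: Boc-VPR-AMC substrate, 15 µM final; Timing: enzyme reaction carried out at room temperature; Signal: fluorescence, ex 355 nm, em 460 nm; Measure: % inhibition of thrombin; Controls: enzyme without compound as high, wells lacking enzyme as low.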
KLK5 inh: kallikrein 5 (human) inhibition; Q9Y337; recombinant hK5, fluorogenic AMC substrate cleavage; inhibition, % at 5 µM; actives 0.59% (n = 210,000);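 active = inhibition of 40% or more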;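 also: 0% = enzyme controls without compound and 100% = no-enzyme blanks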
Target sequence (Q9Y337 67-293 limits assumed): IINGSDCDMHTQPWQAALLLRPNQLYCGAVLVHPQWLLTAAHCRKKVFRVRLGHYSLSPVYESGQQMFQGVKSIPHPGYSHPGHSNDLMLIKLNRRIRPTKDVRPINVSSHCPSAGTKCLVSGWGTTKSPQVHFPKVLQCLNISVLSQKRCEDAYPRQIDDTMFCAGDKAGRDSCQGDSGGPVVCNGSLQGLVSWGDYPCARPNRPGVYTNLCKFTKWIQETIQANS
Numbers without * were called inactive; nt = no result shown.

SMILES	FXIIa inh	FXIa inh	thrombin 1536	KLK5 inh
CCn1c(C)nc2cc(C(=O)N/N=C(\C)c3ccc(OC)cc3O)ccc21	35.6	42.6*	57.8*	30.3
CCn1cc(C(=O)NCc2ccco2)c(=O)c2cc(S(=O)(=O)N3CCCCCC3)ccc21	15.9	-1.8	40.8*	-4.0
CC(C)OC(=O)CSc1ncnc2c1cnn2-c1ccccc1	18.2	7.2	2.2	-2.6
CC(=O)c1ccccc1N(C(=O)c1ccco1)C(C(=O)NC1CCCC1)c1ccc(N2CCOCC2)cc1 (stereo not given)	4.5	-5.3	-5.1	0.6
CCOC(=O)CNC(=O)Cc1ccc(OC)cc1	42.7*	19.2	11.8	25.4
Cn1cc(C(=O)NCc2cccnc2)c(=O)c2cc(S(=O)(=O)N3CCCCCC3)ccc21	11.4	0.2	12.3	2.0
CCOC(=O)c1c(NC(=O)CSc2ncnc3ccccc23)sc(C(C)=O)c1C	7.4	5.5	-7.5	-17.0
CCn1c(NCc2cc(Cl)ccc2O)nc2ccccc21	10.6	1.3	0.9	2.9
CC(=O)Nc1cccc(NC(=O)C2CCCN2C(=O)Nc2cccc(C)c2)c1 (stereo not given)	11.0	11.9	14.5	40.7*
O=c1c(Cl)c(Cl)cnn1Cc1ccc(F)cc1	51.9*	38.2	21.7	27.9
O=C(NCC(=O)N1CCN(S(=O)(=O)/C=C/c2ccccc2)CC1)c1ccccc1F	56.7*	25.7	nt	39.1
CN1CCN(Cc2cc(=O)oc3cc4c(cc23)CCC4)CC1	5.4	0.0	-1.7	-2.6
O=C(CSc1ncnc2c1oc1ccccc12)Nc1ccccc1C(F)(F)F	17.7	17.0	24.0	46.6*
CCc1cc(-c2n[nH]c(=S)n2-c2ccccc2C)cs1	8.6	-5.6	5.4	-17.8
CCc1ccc(C(=O)COC(=O)c2cccc(N3C(=O)c4c(C)nc5ccccc5c4C3=O)c2)cc1	17.3	0.3	8.9	51.5*
CNC(=O)c1cc(Cl)c(OC)c(OC)c1	12.1	5.3	-13.2	-9.8
CC(C)Oc1ccc(N2CC(C(=O)NC3=NCCS3)CC2=O)cc1 (stereo not given)	29.4	30.4	41.4*	17.8
Cc1cc(OC(=O)c2ccc(Cl)cc2Cl)nc(C)n1	45.4*	6.5	4.1	-53.3
Cc1cc(C)c(C(N)=O)c(SCC(=O)c2ccc(Cl)cc2)n1	3.6	-6.5	-5.3	-26.6
O=C(Nc1ccccn1)c1nc(-c2ccccc2)n(-c2ccccc2)n1	3.3	8.1	-3.7	-9.8
CCOC(=O)c1c(NC(=O)COc2ncnc3ccccc23)sc(C)c1CC	24.4	2.8	34.3	69.0*
COC(=O)c1cccnc1NC(=S)NNC(=O)c1ccccc1	14.3	6.2	-3.0	-9.2
CCOC(=O)N1CCN(C(=O)C2CCCN(S(=O)(=O)c3cc(C)ccc3OC)C2)CC1 (stereo not given)	-0.4	1.2	103.5*	40.3*
C=CCn1c(O)c(N=NC(=S)Nc2ccccc2F)c2cc(S(=O)(=O)N3CCOCC3)ccc21	54.8*	34.5	-2.0	20.3
Cc1cccc(C)c1NC(=O)C(NC(=O)c1ccccn1)c1ccccc1[N+](=O)[O-] (stereo not given)	5.0	-2.4	-8.4	3.4
SMILES	FXIIa inh	FXIa inh	thrombin 1536	KLK5 inh
CCOC(=O)c1sc(NC(C)=O)nc1C	13.7	1.6	-2.6	-2.2
O=C(O)c1ccccc1SCC(=O)N1CCCCC1	7.8	4.8	2.3	-0.4
Cc1cc(-c2n[nH]c(=S)n2/N=C/c2ccc(Cl)c([N+](=O)[O-])c2)n[nH]1	4.1	3.6	-8.7	-6.8
COc1ccc(OC)c(S(=O)(=O)N2CCCCCC2)c1	8.9	6.3	3.8	-20.4
COC(Cn1c(C)c(C(C)=O)c(C(C)=O)c1C)OC	48.2*	24.4	1.8	1.4
COc1cc(/C=C/C(=O)OCc2c(C)noc2C)ccc1OC(F)F	34.7	38.6	12.6	54.1*
O=C(c1noc2c1CCc1ccccc1-2)N1CCOCC1	-7.1	-9.3	0.6	71.7*
CC(C)[C@H](NC(=O)c1ccco1)C(=O)OCC(=O)Nc1ccccc1OC(F)F	5.1	2.2	-1.6	53.5*
O=C(O)c1ccc(N/N=C/C2=Cc3ccccc3OC2)cc1	12.5	4.2	0.2	4.7
COc1ccc(OC)c(Cc2nnc(CCC(=O)N3CCC(N4CCCCC4)CC3)o2)c1	31.5	29.5	23.2	44.4*
O=C1CCCS(=O)(=O)c2ccccc21	1.6	-4.6	-3.1	-4.8
COc1cc2c(cc1OC)C(C(=O)NCCN(C)C)C(c1cccs1)N(C)C2=O (stereo not given)	3.7	-2.6	-8.9	-3.3
